# Sampled rows, rich in hits. Any-hit rate of the full collection: about 1.8%.
# HKDC1 inh: HKDC1 hexokinase inhibitors, primary screen, biochemical, fluorescence, uHTS; AID 493160, 2011; recombinant HKDC1, G6PDH/diaphorase resazurin coupled fluorescence; inhibition, % at 20 µM; 340,000 tested, 0.16% active;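 active = inhibition above about 35% when tested at 20 µM, limit read from the data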;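 also: plate controls were DMSO wells with enzyme for no effect and DMSO wells lacking enzyme for full effect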
#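 Assay system: recombinant HKDC1 hexokinase; detection: coupled resazurin fluorescence, excitation 525 nm, emission 613 nm; benchmarks: DMSO-plus-enzyme-mix negative control, buffer-substituted positive control; compound dosing: single 20 µM dose; schedule: 90 min at room temperature in dark; also added: glucose plus 1 mM ATP as hexokinase substrates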
# Scp1 inh: Scp-1 phosphatase inhibitors, primary screen, biochemical, colorimetric, uHTS. inhibition, % at 20 µM. Recombinant Scp1, phosphopeptide, malachite green phosphate absorbance. Carboxy-terminal domain RNA polymerase II polypeptide A small phosphatase 1 (Homo …. 340,000 tested, 0.88% active;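 active = inhibition above about 50% at 20 µM, limit read from the data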;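 also: plate controls were DMSO wells with enzyme for no effect and wells lacking enzyme for full effect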
#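 Material: truncated SCP-1 phosphatase (76-261aa) / Buffer or medium: 50 mM Tris acetate pH 5.5, 0.005% Tween-20, 10 mM MgCl2 / Compound dosing: one concentration, 20 µM, with 1.0% DMSO / Incubation: 45 min room-temperature reaction, 5 min colour, 30 min stabiliser / Detection: colorimetric free-phosphate detection, absorbance 630 nm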
# SUMO1-SIM PPI: modulators of SUMO1 protein-protein interactions, primary screen, biochemical, uHTS | SUMO1 binding to a labelled peptide, TR-FRET, 1 h | inhibition, % at 20 µM | Small ubiquitin-related modifier 1 (Homo sapiens), P63165 | 360,000 tested, 0.33% active; in the data active = inhibition above about 37%
# Target sequence (P63165 whole entry, looked up): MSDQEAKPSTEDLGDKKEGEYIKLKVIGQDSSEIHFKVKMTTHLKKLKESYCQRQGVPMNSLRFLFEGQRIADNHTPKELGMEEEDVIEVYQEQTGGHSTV
# STEP block: STEP phosphatase inhibitors, primary screen, biochemical, fluorescence intensity, uHTS. inhibition, % at 20 µM. AID 588621, 2011. 360,000 tested, 0.25% active. recombinant STEP, OMFP fluorogenic substrate;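 active = inhibition at 20 µM, scaled per plate between control wells, above about 37%, limit read from the data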;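 also: 0% = DMSO with enzyme and substrate and 100% = substrate only without enzyme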
# Target sequence (P54829 whole entry, looked up): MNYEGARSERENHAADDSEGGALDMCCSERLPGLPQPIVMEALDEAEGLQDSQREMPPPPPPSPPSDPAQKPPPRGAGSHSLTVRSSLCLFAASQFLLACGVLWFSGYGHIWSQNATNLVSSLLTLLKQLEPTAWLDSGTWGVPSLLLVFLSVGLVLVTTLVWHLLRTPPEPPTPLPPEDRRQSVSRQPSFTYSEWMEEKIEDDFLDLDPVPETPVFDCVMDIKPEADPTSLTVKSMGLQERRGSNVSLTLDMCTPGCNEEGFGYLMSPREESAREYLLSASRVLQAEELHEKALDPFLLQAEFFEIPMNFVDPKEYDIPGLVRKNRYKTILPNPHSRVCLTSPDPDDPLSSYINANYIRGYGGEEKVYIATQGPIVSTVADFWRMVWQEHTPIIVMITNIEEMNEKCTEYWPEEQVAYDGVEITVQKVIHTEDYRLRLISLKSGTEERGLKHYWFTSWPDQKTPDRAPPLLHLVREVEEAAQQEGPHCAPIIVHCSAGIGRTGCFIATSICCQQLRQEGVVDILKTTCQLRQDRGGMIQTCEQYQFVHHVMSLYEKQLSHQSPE
#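 Material: STEP (striatal-enriched tyrosine phosphatase) enzyme, cell-free; Compound dosing: 20 µM single dose in 1% DMSO; Technique: fluorescence read at 480 nm ex / 540 nm em; Times: reaction 20 min, ambient temperature; Medium: 50 mM Bis-Tris pH 6.0 with 2.5 mM DTT and 0.005% Tween 20; Also added: OMFP at 25 µM.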
# LMPTP inh: LMPTP phosphatase inhibitors, primary screen, biochemical, fluorescence intensity, uHTS; inhibition, % at 20 µM; AID 651560, 2012; Low molecular weight phosphotyrosine protein phosphatase (Homo sapiens), P24666; 360,000 tested, 0.22% active; recombinant LMPTP-A, OMFP fluorogenic substrate;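 active = compounds that cut the enzyme signal by at least half of the control window in the single-dose screen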;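 also: plate controls were DMSO wells with enzyme plus substrate for no effect and substrate without enzyme for full effect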
#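 Material: LMPTP-A; amount: 0.625 nM enzyme; doses: single 20 µM dose; times: reaction 50 min, room temperature, dark; technique: fluorescence intensity of OMFP turnover product; benchmarks: no-enzyme and uninhibited controls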
# DNMT1 block: human DNMT1 methyltransferase inhibitors, primary screen, biochemical, molecular beacon, fluorescence, HinP1I cleavage, uHTS; inhibition (reported as % activation of signal), % at 10 µM; 360,000 tested, 0.83% active; in the data active = inhibition above about 50%
# Scp-1 conf: Scp-1 phosphatase inhibitors, retest, confirmation, biochemical, colorimetric, single concentration. 2,500 tested, 61% active. inhibition, % at 20 µM. AID 540281, 2011. recombinant SCP-1 catalytic domain, phosphate release, malachite green absorbance. shares compounds with Scp1 inh;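 also: plate controls were DMSO with enzyme for no effect and buffer wells lacking enzyme for full effect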
# Scp-1 MG ctr: colorimetric readout interference by compounds, confirmation, artefact control for Scp-1 inhibitor project, biochemical, single concentration | shares compounds with Scp1 inh | Colorimetric interference counterscreen, malachite green absorbance 630 nm | apparent inhibition (interference), % at 20 µM | 2,500 tested, under 10 active | AID 540313, 2011;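 also: compounds added after enzyme reaction finished so only phosphate colour detection is probed; plate controls were DMSO wells with completed Scp-1 reaction for no effect and substrate wells lacking enzyme for full effect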
# Scp1 DSF: Scp-1 binding by thermal shift, confirmation, orthogonal assay for Scp-1 inhibitor project, biophysical, differential scanning fluorimetry. shares compounds with Scp1 inh. Recombinant SCP1, Sypro Orange thermal shift Tm. thermal shift relative to vanadate control, % at 40 µM. 1,500 tested, 25% active;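 active = substances whose mean melting-temperature shift, as a percentage of the reference inhibitor's shift, reaches about 5.3%, limit read from the data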;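 also: 0% = Tm of DMSO wells and 100% = Tm with sodium orthovanadate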
# * = called active by the depositor; / = no result shown.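 The calls were made as follows, unless noted: active = inhibition of at least 30% at 20 µM; inactive = the rest.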
SMILES,HKDC1 inh,Scp1 inh,SUMO1-SIM PPI,STEP block,LMPTP inh,DNMT1 block,Scp-1 conf,Scp-1 MG ctr,others
CN(Cc1ccccc1)C(=O)Cn1c(=O)c2cccn2c2cccnc21,-3,-9,4,5,-2,-1,/,/,
COc1ccc(CCNC(=O)c2cc3c(=O)n4cccc(C)c4nc3s2)cc1OC,7,-6,40*,0,1,1,/,/,
C[n+]1cccc(/C=N/NC(=O)CC23CC4CC(CC(C4)C2)C3)c1,-4,83*,-12,-5,-2,4,-22,-21,
CCCCCCCCN1C(=O)[C@H](CC(=O)NCCCC)C[C@@]2(C(=O)OC)CC(C)(C)CC=C12,/,/,10,/,5,/,/,/,
CCN(CC)C(=O)c1cccc(-c2csc(C(C)(O)c3ccc(F)c(F)c3)n2)c1 (centres undefined),/,/,-16,-2,1,13,/,/,
O=C(Nc1ccc2c(c1)C(=O)NC2=O)c1cccc(C(F)(F)F)c1,-4,88*,9,5,-2,26,53*,-11,Scp1 DSF=5
O=C(NNC(=O)c1cccnc1Cl)c1ccc(F)cc1,1,-2,-2,-2,0,1,/,/,
CCC(=O)OC1(C)C(=O)C=C2C=C(c3ccc(C#N)cc3)OC=C2C1=O (centres undefined),12,-14,12,0,0,-22,/,/,
C[C@@H](NC(=O)Cn1ccc(N)nc1=O)c1cccc2ccccc12,-5,-2,-3,-2,-2,1,-24,-25,
COc1ccc(-c2nnc(Nc3ccc(S(=O)(=O)Nc4nccs4)cc3)c3ccccc23)cc1,-5,1,44*,0,0,-5,/,/,
CCCc1cc(=O)oc2cc(OCC(=O)NC(Cc3c[nH]c4ccc(O)cc34)C(=O)O)c(Cl)cc12 (centres undefined),14,55*,11,0,0,3,51*,1,Scp1 DSF=11*
Cc1ccn2c(=O)nc(SCC(=O)NCc3ccco3)nc2c1,6,72*,11,1,1,11,35*,-11,Scp1 DSF=-16
CCOC(=O)N(O)c1ccc(C=Cc2ccccc2)cc1,5,59*,-7,2,5,10,50*,-8,Scp1 DSF=-18
CC(C[N+](C)(C)C)OC(=O)C1(c2ccccc2)CCCC1 (centres undefined),-4,63*,3,-3,-2,0,-20,-16,
N#CCC(=O)Nc1ccc(C(=O)OCC(=O)Nc2ccc3ccccc3c2)cc1,5,52*,12,3,12,-23,57*,-15,Scp1 DSF=25*
OC(c1ccccc1)(c1nc(-c2ccc(Cl)cc2)cs1)C(F)(F)F (centres undefined),/,/,0,-1,2,-18,/,/,
C[C@H](NC(=O)c1nc[nH]c1C(=O)N(C)CCO)c1ccccc1,/,/,-2,-2,0,7,/,/,
O=C(Nc1ccc2c(c1)C(=O)NC2=O)c1ccccc1,10,-6,-21,0,-18,0,/,/,
O=C(O)c1[nH]c2ccccc2c1C(c1ccccc1)c1c(C(=O)O)[nH]c2ccccc12,9,-15,7,2,1,2,/,/,
Cc1ccccc1C(=O)NCCCc1ccccc1,5,1,-2,-3,-2,9,/,/,
CCOc1cccc(CNn2cnnc2)c1OCc1ccccc1Cl,-6,6,0,-3,-2,0,/,/,
Cc1ccc(C(=O)/C=C/NNC(=O)c2ccccc2O)cc1,-15,-10,-6,0,2,-4,/,/,
CCOc1cccc(C(=O)Nc2cccc(-c3nnc(-c4ccc(C)cc4)o3)c2)c1,-5,-8,0,0,5,66*,/,/,
O=C(O)c1cccc(NC(=O)c2cn(-c3ccccc3)nc2-c2cc3ccccc3o2)c1,5,58*,14,7,56*,-6,80*,-13,Scp1 DSF=4
CCOC(=O)c1ccc(/C=C2/C=C(c3ccccc3)N(c3ccc(Cl)c(C(=O)O)c3)C2=O)cc1,20,52*,27,-3,1,35,72*,-13,Scp1 DSF=-6
SMILES,HKDC1 inh,Scp1 inh,SUMO1-SIM PPI,STEP block,LMPTP inh,DNMT1 block,Scp-1 conf,Scp-1 MG ctr,others
O=C(COc1ccc(Cl)cc1)NNC(=O)c1ccc(=O)[nH]c1,-2,59*,-3,2,0,1,26,6,
Cc1ccc(S(=O)(=O)N2CCCC2)cc1C(=O)NCc1ccccn1,0,-10,0,2,-2,3,/,/,
Cc1cc(Cl)ccc1C(O)c1ncc(-c2cccc3ccccc23)[nH]1 (centres undefined),/,/,-5,0,1,-1,/,/,
Cc1ccc(-c2ccc3c(c2)O[C@H](CN(C)C(=O)Nc2ccc(C(F)(F)F)cc2)[C@H](C)CN([C@H](C)CO)S3(=O)=O)cc1,/,/,4,-5,3,-26,/,/,
COc1cc(N)c(C(=O)c2nccc3cc(OC)c(OC)cc23)cc1OC,-10,-5,-8,4,-2,-3,/,/,
NS(=O)(=O)c1ccc(CCNC(=O)Cc2ccc(S(=O)(=O)N3CCCC3)s2)cc1,1,76*,-1,6,4,10,74*,-14,Scp1 DSF=0
COCCNC(=O)C1(C)CCN(C(=O)COc2ccc(Cl)cc2Cl)C1 (centres undefined),/,/,-2,2,-1,-1,/,/,
CCc1nc(N)nc(N)c1-c1ccc(Cl)c([N+](=O)[O-])c1,-2,4,-14,0,47,2,/,/,
